Molecules are shown by their SMILES. The source made the active and inactive calls.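 The calls were made as follows: active = curve reaches 10% of the strong reference activator's caspase signal at or below the top valid tested dose; inactive = signal moves in the opposite direction, or the rest.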

A short description of this assay: apoptosis induction in non-primed human MEWO line – cell-based, luminescence, dry powder, set 2, counter-screen for A1 inhibitor project, dose response (AID 504354). Particulars: MEWO cells (unprimed), caspase-Glo luminescence, 3 h, stronger effect = higher value; at 35 µM unless noted. The gist of the method: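 System: unprimed MEWO cell line expressing A1; Amount: 2500 cells/well; Medium: RPMI-1640 plus 10% FBS; Doses: pin-transferred compound; Schedule: 3 h compound treatment at 37 °C, 1 h reagent at RT; Detection: CaspaseGlo luminescence, reagent mixed 1:1 with 50 mM HEPES; Read-out basis: caspase activity from luminescent signal.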
A general note: Counterscreens check selectivity or assay interference.
As for `Cc1ccc(Sc2cc(=O)n(C)c3ccccc23)cc1`, the caspase activation was -6.38% (inactive).

For the compound `Cc1ccc(Sc2c([N+](=O)[O-])c(=O)oc3ccccc23)cc1`, the caspase activation was -4.32% (inactive). The result for `O=C(Oc1cccc(/C=N/Nc2nc(Nc3ccccc3)nc(N3CCOCC3)n2)c1)c1ccco1` reads 2.6% [at 16 µM] (inactive); that for `CCOCCCNc1c([N+](=O)[O-])c(=O)n(C)c2ccccc12`, 2.4% (inactive). With `Cc1ccc(Sc2c([N+](=O)[O-])cnc3ccccc23)cc1` the figure was 6.63% [at 16 µM] (inactive); with `Cc1ccc(Sc2c([N+](=O)[O-])c(=O)n(C)c3ccccc23)cc1`, 2.38% (inactive).

For the origin of these results see PubChem BioAssay AID504354 (Broad Institute, 2011).
